The values that follow come from PubChem BioAssay.

Molecules are shown by their SMILES. Unmarked numbers belong to inactive results. Records with an inconclusive call do not appear. Calls of active or inactive are those of the source.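 Rule for the calls, unless noted: active = viability increase at or above a cutoff of the median across tested compounds plus 3 SD (cut at about 8.5% in these data, passing the limit was not always enough); inconclusive = some gains above the cutoff, reason not given; inactive = the rest.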

The nature of assay [1]: OD615 S. cerevisiae growth inhibition, permissive medium, pilot counter-assay, permissive growth control for S. cerevisiae lifespan shortening project (AID 705;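 active = growth inhibition above 25% in both replicates, a cutoff set 3 SD above the mean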). Conditions: OD615, 24 h, at 10 µM, active compounds read high. Put shortly: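 System – S. cerevisiae with engineered DeaD lifespan system · Buffer or medium – SC raffinose/galactose permissive medium · Schedule – cells pre-grown 4 h, then 24 h compound exposure, 30 °C humidified · Technique – culture turbidity as optical density at 615 nm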

Assay [2] can be described thus: Restrictive medium S. cerevisiae growth inhibition, OD615, pilot screen of yeast lifespan reduction project, restrictive growth control (AID 706;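 active = growth inhibition above a set limit, 3 SD over mean compound inhibition, in both replicates, cut at about 43% in these data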;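 note: modified DeaD lifespan yeast strain shifted to restrictive glucose medium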). The settings on record: OD615, 48 h, at 10 µM, active compounds read high. Put shortly:
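Material: engineered S. cerevisiae DeaD strain / Medium: glucose-based CSMM-D restrictive medium / Compound: single dose of 10 µM compound final, 0.25% DMSO / Timing: 4 h pre-incubation, 48 h exposure at 30 °C / Technique: OD615 absorbance reading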

Assay [3] can be described thus: viability gain of MRP-1-high H69AR cells under doxorubicin, pilot screen, MRP-1 activator project, CellTiter-Glo, duplicate (AID 807).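 Note: compound pretreatment 18-22 h then 72 h combined with doxorubicin; 0% = doxorubicin alone and 100% = vehicle without doxorubicin.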 The settings on record: H69AR viability with doxorubicin, CellTiter-Glo luminescence; at 10 µM; active compounds read high. In general terms: ATP-based viability assays read luminescence as a measure of living cells.
Assay [4] can be described thus: growth suppression of beta-catenin knockout HCT116, pilot screen, human colon tumor cells (AID 823;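 active = cell viability at or below a set limit in both duplicate runs, the limit being the all-compound median minus 4 SD, cut at about 23% in these data, passing the limit was not always enough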;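 note: 0% = wells killed by 20 µM Hyamine and 100% = untreated DMSO cell wells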). Conditions: CellTiter-Glo, 60 h, at 10 µM, active compounds read low.
The nature of assay [5]: growth suppression of PTEN-deleted HCT116, pilot screen, cell-based, HCT116 clonal line, CellTiter-Glo (AID 824;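 active = viability at or below 27.92% in each of two runs, the all-compound median minus 4 SD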;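 note: 0% = 20 µM Hyamine control and 100% = vehicle cell control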). The settings on record: 60 h, at 10 µM, active compounds read low.
Assay [6] is described as follows: inhibitors of the yeast RAM network, pilot screen, dse1pr::URA3 reporter, 5-FOA selection (AID 869;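 active = inhibition over a set limit, the all-compound mean plus 3 SD, in both replicate runs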;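 note: 0% = DMSO wells with no growth and 100% = 10 µM 1-NA-PP1 with full growth; RAM network block rescues cells from 5-FOA so hits raise OD615 growth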). Conditions: S. cerevisiae dse1pr::URA3 5-FOA growth, OD615, 2 d; at 10 µM; active compounds read high; strain carries analog-sensitive mutant Cbk1 kinase.
A short description of assay [7]: RAM signaling pathway blockade in yeast – S. cerevisiae, Pdr1DBD-CYC8 efflux-inhibited sensitized strain, primary screen (AID 1298;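 active = RAM network inhibition above 8.4% in each of two replicates, 3 SD over the compound average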;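 note: 0% = DMSO untreated cells without growth and 100% = 10 µM 1-NA-PP1 full growth; higher means more yeast growth rescued from 5-FOA killing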). Conditions: S. cerevisiae cbk1-as DSE1-URA3 strain, 5-FOA growth OD615, 2 d; at 50 µM; active compounds read high.

Usually viability stands for a read-out of living cells in per cent, often relative to untreated cells. A word on the inhibition: it is the relative decrease from the control value, in per cent. As to `CCCc1ncc(C(O)c2cccc(OC)c2OC)n1C` (stereo not drawn), the growth inhibition is -11% in assay [1] and -23% in assay [2]. Further, the viability increase in assay [3] is -2.63%. The viability is 95.9% in assay [4] and 94.4% in assay [5]. Further, the inhibition in assay [6] was 0.71%. Also, the RAM network inhibition in assay [7] is 1.45%.
In the case of `O=C(Nc1ccccc1C(=O)NCc1ccco1)NC1CCCCC1`, the growth inhibition was -5.4% in assay [1] and 6.01% in assay [2]. In addition, the viability increase in assay [3] was -3.58%. Moreover, the results for the viability in assay [4] and in assay [5] were 93.1% and 92.8%, respectively. The inhibition in assay [6] is 0.79%. For the same molecule, in assay [7], the RAM network inhibition is 0.59%.
With `Cc1cc(Nc2cccc(C)c2C)n2ncnc2n1`, the results for the growth inhibition in assay [1] and in assay [2] were -5.19% and -1.32%, respectively. Besides, the viability increase in assay [3] was -0.81%. Moreover, the figures for the viability in assay [4] and in assay [5] were 95.1% and 94.3%, respectively. The inhibition in assay [6] was -0.155%. The RAM network inhibition in assay [7] is -1.31%.
Take `CCN1C(=O)c2ccccc2Sc2ccc(C(=O)NCCN3CCOCC3)cc21`: the growth inhibition in assay [1] is -6.92%; in assay [2], -7.4%. Besides, the viability increase in assay [3] is -0.43%. The results for the viability in assay [4] and in assay [5] were 110% and 101%, respectively. Moreover, the inhibition in assay [6] is -0.985%. For the same molecule, the RAM network inhibition in assay [7] is 2.02%.
As for `CC(=O)OC(/C(O)=C(\C#N)c1nc2ccccc2[nH]1)c1ccccc1` (stereo not drawn), the growth inhibition is 0.55% in assay [1] and 3.63% in assay [2]. For the same molecule, in assay [3], the viability increase is -0.98%. The viability in assay [4] is 59.6%; in assay [5], 54.3%. Besides, the inhibition in assay [6] was 1.63%. In addition, the RAM network inhibition in assay [7] is 3.42%.
As to `CCC(=O)Nc1nc2ccc3nc(C)sc3c2s1`, the values for the growth inhibition in assay [1] and in assay [2] were -5.17% and 32.5%, respectively. Further, the viability increase in assay [3] was -4.98%. In addition, the viability in assay [4] was 75.3%; in assay [5], 81.1%. For the same molecule, the inhibition in assay [6] is 0.415%. For the same molecule, the RAM network inhibition in assay [7] is 2.94%.
Consider `O=C(Nc1nnc(-c2ccc(F)cc2)o1)c1ccco1`, for which the growth inhibition was -6.49% in assay [1] and -4.85% in assay [2]. Further, in assay [3], the viability increase is -3.74%. In addition, the viability was 97.5% in assay [4] and 92.8% in assay [5]. The inhibition in assay [6] was 1.46%. Further, in assay [7], the RAM network inhibition was 0.1%.
With `COc1ccc(OC)c2c1CC(C)(C)NC2=O`, the growth inhibition in assay [1] was 0.615%; in assay [2], 7.13%. The viability increase in assay [3] is -0.54%. Further, the viability in assay [4] is 88.3%; in assay [5] it was 96.9%. Also, the inhibition in assay [6] is 1.83%. Besides, the RAM network inhibition in assay [7] is 3.75%.
With `CCCC(=N)C1=C(O)CC(CC(C)SCC)CC1=O` (stereo not drawn), the growth inhibition in assay [1] was -5.42%; in assay [2] it was 5.29%. For the same molecule, the viability increase in assay [3] was -1.06%. The viability is 97.5% in assay [4] and 103% in assay [5]. Further, the inhibition in assay [6] is 0.49%. Also, the RAM network inhibition in assay [7] is -1.1%.
With `Cc1noc(C)c1S(=O)(=O)N(CC(=O)NCc1ccc2c(c1)OCO2)c1ccc(C(C)C)cc1`, the values for the growth inhibition in assay [1] and in assay [2] were -13.7% and -8.46%, respectively. Besides, in assay [3], the viability increase was -2.92%. Moreover, the viability in assay [4] is 82.7%; in assay [5], 76.2%. Also, in assay [6], the inhibition is -0.54%. Also, in assay [7], the RAM network inhibition was 6.57%.
For the molecule `COc1ccc(-n2nnc3c(=O)n(CC(=O)OCc4ccccc4)cnc32)cc1`, the values for the growth inhibition in assay [1] and in assay [2] were 0.92% and 1.45%, respectively. In addition, in assay [3], the viability increase is -1.76%. The viability is 98.7% in assay [4] and 99.9% in assay [5]. For the same molecule, in assay [6], the inhibition is 1.19%. Besides, in assay [7], the RAM network inhibition was 6.18%.
With `COc1cccc2c1N1C(=O)c3c(C(=O)O)cccc3C1CC2(C)C` (stereo not drawn), the figures for the growth inhibition in assay [1] and in assay [2] were -15.2% and -18.1%, respectively. Moreover, the viability increase in assay [3] is -2.18%. Also, the viability in assay [4] is 108%; in assay [5], 98.9%. In addition, the inhibition in assay [6] was 4.54%. Also, the RAM network inhibition in assay [7] was 2.74%.
In the case of `CC(=O)Cc1nsc(NC(=O)C2Cc3ccccc3C(=O)O2)n1` (stereo not drawn), the values for the growth inhibition in assay [1] and in assay [2] were -15.5% and -1.69%, respectively. The viability increase in assay [3] is -1.57%. In addition, the viability in assay [4] is 102%; in assay [5] it was 100%. In addition, the inhibition in assay [6] is 0.45%. In assay [7], the RAM network inhibition is 6.74%.
`COc1cccc(OCCn2c(C)c(/C=N/n3cnnc3)c3ccccc32)c1`: the growth inhibition in assay [1] was 4.55%; in assay [2], 1.59%. The viability increase in assay [3] is -2.88%. Further, the viability in assay [4] is 99.3%; in assay [5] it was 87%. Also, the inhibition in assay [6] is 2.11%. For the same molecule, the RAM network inhibition in assay [7] is 7.39%.
Consider `O=C1NC(c2cccs2)C(C(=O)c2ccccc2)C(O)(C(F)(F)F)N1` (stereo not drawn), for which the growth inhibition is -0.14% in assay [1] and -7.88% in assay [2]. In addition, the viability increase in assay [3] was -0.03%. Further, the viability in assay [4] was 94.8%; in assay [5], 90.4%. Further, in assay [6], the inhibition is 0.61%. Besides, in assay [7], the RAM network inhibition was 0.87%.
`Cc1cc(Nc2ccc(F)cc2C)n2nc(C)nc2n1`: the values for the growth inhibition in assay [1] and in assay [2] were -2.58% and -5.02%, respectively. Further, in assay [3], the viability increase is -1.42%. The figures for the viability in assay [4] and in assay [5] were 101% and 98.7%, respectively. In assay [6], the inhibition was 2.01%. In addition, the RAM network inhibition in assay [7] is 5.08%.
Consider `C=CCOc1cccc(C2c3c(oc4ccccc4c3=O)C(=O)N2c2ccccn2)c1` (stereo not drawn), for which the growth inhibition in assay [1] is -8.5%; in assay [2], -8.1%. For the same molecule, the viability increase in assay [3] was -4.17%. Also, the viability in assay [4] is 79.7%; in assay [5] it was 81.6%. In addition, the inhibition in assay [6] is 2.12%. Besides, the RAM network inhibition in assay [7] was 9.18%.
Consider `C=CCOC(=O)COc1ccc2c(C)c(C)c(=O)oc2c1`, for which the values for the growth inhibition in assay [1] and in assay [2] were -17.9% and -6.88%, respectively. Also, in assay [3], the viability increase is 0.26%. In addition, the viability in assay [4] was 96.6%; in assay [5], 95.9%. Moreover, the inhibition in assay [6] was 0.765%. Besides, the RAM network inhibition in assay [7] is 4.38%.
In the case of `Cc1ccc(F)c(NC(=O)C2CCCCC2C(=O)O)c1` (stereo not drawn), the growth inhibition in assay [1] was 1.12%; in assay [2] it was -20.6%. In assay [3], the viability increase is -2.22%. For the same molecule, the results for the viability in assay [4] and in assay [5] were 90.7% and 94%, respectively. Moreover, the inhibition in assay [6] was 0.145%. In assay [7], the RAM network inhibition was 2.88%.
Turning to `Cc1nn(-c2ccccc2)c2c1C(c1ccccc1)C(C#N)=C(N)O2` (stereo not drawn), the figures for the growth inhibition in assay [1] and in assay [2] were -13.1% and -12.2%, respectively. The viability increase in assay [3] was -2.62%. The figures for the viability in assay [4] and in assay [5] were 91.3% and 87.8%, respectively. Also, in assay [6], the inhibition was 2.24%. Besides, the RAM network inhibition in assay [7] is 10.5%.
As to `O=C1c2oc3ccccc3c(=O)c2C(c2cccc(O)c2)N1CCCN1CCOCC1` (stereo not drawn), the growth inhibition in assay [1] was -8.79%; in assay [2], -7.73%. Also, the viability increase in assay [3] is -0.83%. Moreover, the viability in assay [4] and in assay [5] was 102% throughout. The inhibition in assay [6] is 0.37%. Besides, the RAM network inhibition in assay [7] was 2.79%.
With `CCOC(=O)c1sc(NC(=O)c2cccnc2)nc1C`, the growth inhibition in assay [1] was -7.2%; in assay [2], -2%. Also, in assay [3], the viability increase is -3.19%. The results for the viability in assay [4] and in assay [5] were 102% and 97.7%, respectively. Moreover, the inhibition in assay [6] was 1.7%. Besides, the RAM network inhibition in assay [7] is 1.1%.
For the molecule `O=C(Nc1nnc(-c2cccs2)o1)c1ccco1`, the growth inhibition in assay [1] was -0.7%; in assay [2], -3.64%. The viability increase in assay [3] is -4.39%. Further, the viability in assay [4] was 93.8%; in assay [5] it was 89.8%. The inhibition in assay [6] was 0.34%. Moreover, the RAM network inhibition in assay [7] is -2.19%.
For the molecule `CCOc1ccc(N(CC(=O)Nc2ccccc2C)S(=O)(=O)c2c(C)noc2C)cc1`, the growth inhibition is 10.9% in assay [1] and 4.1% in assay [2]. In addition, the viability increase in assay [3] is -5.61%. The viability in assay [4] was 15.9% (active); in assay [5], 18.1% (active). Also, the inhibition in assay [6] was 2.38%. Besides, in assay [7], the RAM network inhibition is -0.84%.
